Assay [1] deals with Rattus norvegicus. Briefly: Inhibition of locomotor activity in rats after peroral administration of the compound. The assay is classed as functional. As to conditions: po.
Assay [2] concerns Monkey. Briefly: Effect on Inhibition of Sidman avoidance in squirrel monkeys when administered orally. The assay is classed as functional. As to conditions: in Saimiri, po. The method, boiled down:
(§1)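 Sidman avoidance in mature squirrel monkeys; oral dosing at three doses, four animals per dose; ED50 with SEM derived from the dose-response.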

Assay [3] concerns Rattus norvegicus. The experiment in a line: Reversal of 6-OHDA-induced depression in rats, after sc injection after dosing for a period of 30 min. The assay is classed as functional. As to conditions: 0.5 h. An outline of the steps:
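Rats pretreated at least one month earlier with 6-OHDA (200 μg icv) plus pargyline (50 mg/kg ip) and desmethylimipramine (25 mg/kg ip), giving about 90% brain DA depletion checked in representative animals. Test drug given sc; locomotor activity recorded for 30 min starting immediately after dosing.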

Assay [4] relates to Rattus norvegicus. The experiment in a line: Inhibition of accumulation of DOPA in rat striatum, after intraperitoneal administration. The assay is classed as functional. As to conditions: ip. An outline of the steps:
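Rats dosed ip 1 h before sacrifice; GBL (750 mg/kg ip) and NSD 1015 (100 mg/kg ip) given 30 and 25 min before sacrifice. Striatal DOPA measured by HPLC with electrochemical detection. ED50 is the dose giving half-maximal decrease in DOPA formation, from three to five dose levels with four to five rats per group.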

Assay [5] deals with Rattus norvegicus. Briefly: Inhibition of dopamine neuronal firing in the anesthetized rats after ip administration at a dose 2.5 mg/kg. The assay is classed as functional. As to conditions: route intraperitoneal. The method, boiled down: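 Zona compacta DA cells of substantia nigra recorded extracellularly in chloral-anesthetized rats, identified by waveform and firing pattern, with recording sites confirmed histologically. Drug given at 2.5 mg/kg ip via an indwelling catheter. Baseline was the mean rate over the 2 min before injection. Effect was the mean over the 1-min period of maximal inhibition.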

For assay [6], the system named is Rattus norvegicus. The experiment in a line: Reversal of reserpine induced depression in rats, after sc injection after dosing for a period of 30 min. As to conditions: 0.5 h. The assay is classed as functional. An outline of the steps:
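Normal rats given reserpine 5 mg/kg 24 h before testing, then test drug sc. Locomotor activity recorded for 30 min starting immediately after dosing. Locomotor stimulation read as reversal of reserpine-induced depression.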

The subject of assay [7] is Rattus norvegicus. The experiment in a line: Inhibition of locomotor activity in rats, after sc injection after dosing for a period of 30 min. The assay is classed as functional. To be noted: 0.5 h.
The test system of assay [8] is Monkey. The experiment in a line: Effect on EPS liability in squirrel monkeys sensitized to haloperidol at 2.5 mg/kg; A=Active. The assay is classed as functional, organism-based. Also noted: dose 2.5 mg/kg. To be noted: Cercopithecidae.
For assay [9], the system named is Monkey. The experiment in a line: Effect on Inhibition of Sidman avoidance in squirrel monkeys was determined. The assay is classed as functional. To be noted: in Saimiri. An outline of the steps: as §1

This is an account of results in ChEMBL document CHEMBL1124184, “Dopamine autoreceptor agonists as potential antipsychotics. 1. (Aminoalkoxy)anilines” (J Med Chem, 1988).

Activity calls are given as the source filed them. The calls are words filed in the database; no cut-off is given here. Where only a bound is given, the exact number is not on record here.

As a reminder, the ED50 is the dose at which the effect has come halfway, by size or by number of responders. One may read the inhibition in vivo as the drop in the measured response relative to a control, in per cent.

As to `Nc1cccc(OCCCN2CCN(c3ccccc3)CC2)c1`, the ED50 in the assay with Rattus norvegicus [1] is 10.3 mg/kg; in the assay with Monkey [2], 8.5 mg/kg; in the assay with Rattus norvegicus [3], over 30 mg/kg; in the assay on Rattus norvegicus [4] it was 12 mg/kg; with Rattus norvegicus [6] it was over 30 mg/kg; in the assay with Rattus norvegicus [7], 1.8 mg/kg. In the assay with Rattus norvegicus [5], this compound returned an inhibition in vivo at 2.5 mg/kg of 85%.
Regarding `CSc1ccc2c(c1)N(CCC1CCCCN1C)c1ccccc1S2` (stereo not given) [THIORIDAZINE], the EPS entry in the assay on Monkey [8] was “Active”. For the same compound, the ED50 in the assay on Monkey [9] worked out at 3.9 mg/kg.
Regarding `Nc1cccc(OCCCN2CCN(c3ccccn3)CC2)c1`, it took a dose of 9.2 mg/kg to reach the 50% effect level in the assay on Rattus norvegicus [1] (ED50). Also, the inhibition in vivo at 2.5 mg/kg in the assay on Rattus norvegicus [5] worked out at 46%.
Turning to `Nc1cccc(OCCCN2CC=C(c3ccccc3)CC2)c1`, the ED50 in the assay on Rattus norvegicus [1] is 12.1 mg/kg; in the assay on Rattus norvegicus [3], 0.13 mg/kg; in the assay with Rattus norvegicus [4], 7 mg/kg; in the assay on Rattus norvegicus [6], over 30 mg/kg; with Rattus norvegicus [7], 0.35 mg/kg. In the assay with Rattus norvegicus [5], this compound displayed an inhibition in vivo at 2.5 mg/kg of 89%.
As for `C1=C(c2ccccc2)CCN(CCCCc2c[nH]c3ccccc23)C1`, the ED50 in the assay on Rattus norvegicus [1] is 4.8 mg/kg; in the assay on Rattus norvegicus [3] it was 0.4 mg/kg; in the assay on Rattus norvegicus [4] it was 2.2 mg/kg; in the assay with Rattus norvegicus [6], over 30 mg/kg; with Rattus norvegicus [7], 0.64 mg/kg. In the assay with Rattus norvegicus [5], this compound had an inhibition in vivo at 2.5 mg/kg of 100%.
For `CN1CCc2cccc3c2[C@H]1Cc1ccc(O)c(O)c1-3` [APOMORPHINE], the ED50 with Rattus norvegicus [1] is over 30 mg/kg; in the assay on Rattus norvegicus [3] it was 0.006 mg/kg; in the assay with Rattus norvegicus [4], 0.3 mg/kg; with Rattus norvegicus [6], 0.096 mg/kg; in the assay with Rattus norvegicus [7] it was 0.021 mg/kg. Besides, testing at 2.5 mg/kg in the assay on Rattus norvegicus [5] gave an inhibition in vivo of 100%.
Regarding `CCCN1CCC[C@H](c2cccc(O)c2)C1`, the ED50 was over 30 mg/kg with Rattus norvegicus [1], 0.6 mg/kg in the assay on Rattus norvegicus [3], 7.2 mg/kg in the assay with Rattus norvegicus [4] and 8.8 mg/kg in the assay with Rattus norvegicus [7]. For the same compound, in the assay with Rattus norvegicus [5], testing at 2.5 mg/kg gave an inhibition in vivo of 100%.
`CCCN(CCCOc1cccc(N)c1)CCc1ccccc1` returned an ED50 with Rattus norvegicus [1] of over 30 mg/kg. The compound also returned an inhibition in vivo at 2.5 mg/kg in the assay with Rattus norvegicus [5] of 8%.
In the case of `CN(C)c1cccc(OCCCN2CCN(c3ccccc3)CC2)c1`, the ED50 with Rattus norvegicus [1] was determined as 9.2 mg/kg. At 2.5 mg/kg the inhibition in vivo with Rattus norvegicus [5] was 21%.
The like results for `CNc1cccc(OCCCN2CCN(c3ccccc3)CC2)c1` were, in that order, 9.4 mg/kg and 7%.
